This passage reports IC50 and GI50 results from ChEMBL document CHEMBL1154872, “Design, synthesis, and biological evaluation of novel pyrimidine derivatives as CDK2 inhibitors” (Eur J Med Chem, 2010).

Assay [1] addresses Cyclin-dependent kinase 2/cyclin A (Homo sapiens, UniProt P24941). Description: Inhibition of human recombinant CDK2/cyclin A expressed in baculovirus-infected insect Sf21 cells after 10 mins.
For assay [2], the target named is Epidermal growth factor receptor (Homo sapiens, UniProt P00533). Description: Inhibition of EGFR.
The subject of a further assay is A-431. Description: Growth inhibition of human A431 cells after 2 days by sulforhodamine B assay. Type of assay: functional. The note with it: A-431, 48 h. The procedure, abridged:
(§1)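 Cells kept in RPMI 1640 with 10% FBS at 37 °C, 5% CO2; 1000 cells/well plated, compounds added next day at various concentrations, 2 days exposure. Fixed with 4% formalin 30 min, stained 0.1% SRB 30 min, acetic acid washes, dye eluted in 0.1 M Tris-HCl pH 8.0, A520 read. Triplicate, averaged; time-zero absorbance = 0%, untreated 2-day growth = 100%.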

Another assay has as its system HCT-116. Description: Growth inhibition of human HCT116 cells after 2 days by sulforhodamine B assay. Type of assay: functional. The note with it: HCT-116, 48 h. The method, boiled down:
as §1
For orientation: In SRB staining, fixed cells bind dye roughly in proportion to their protein.

Each structure is given as a SMILES string.

Chain of Epidermal growth factor receptor (P00533 whole entry): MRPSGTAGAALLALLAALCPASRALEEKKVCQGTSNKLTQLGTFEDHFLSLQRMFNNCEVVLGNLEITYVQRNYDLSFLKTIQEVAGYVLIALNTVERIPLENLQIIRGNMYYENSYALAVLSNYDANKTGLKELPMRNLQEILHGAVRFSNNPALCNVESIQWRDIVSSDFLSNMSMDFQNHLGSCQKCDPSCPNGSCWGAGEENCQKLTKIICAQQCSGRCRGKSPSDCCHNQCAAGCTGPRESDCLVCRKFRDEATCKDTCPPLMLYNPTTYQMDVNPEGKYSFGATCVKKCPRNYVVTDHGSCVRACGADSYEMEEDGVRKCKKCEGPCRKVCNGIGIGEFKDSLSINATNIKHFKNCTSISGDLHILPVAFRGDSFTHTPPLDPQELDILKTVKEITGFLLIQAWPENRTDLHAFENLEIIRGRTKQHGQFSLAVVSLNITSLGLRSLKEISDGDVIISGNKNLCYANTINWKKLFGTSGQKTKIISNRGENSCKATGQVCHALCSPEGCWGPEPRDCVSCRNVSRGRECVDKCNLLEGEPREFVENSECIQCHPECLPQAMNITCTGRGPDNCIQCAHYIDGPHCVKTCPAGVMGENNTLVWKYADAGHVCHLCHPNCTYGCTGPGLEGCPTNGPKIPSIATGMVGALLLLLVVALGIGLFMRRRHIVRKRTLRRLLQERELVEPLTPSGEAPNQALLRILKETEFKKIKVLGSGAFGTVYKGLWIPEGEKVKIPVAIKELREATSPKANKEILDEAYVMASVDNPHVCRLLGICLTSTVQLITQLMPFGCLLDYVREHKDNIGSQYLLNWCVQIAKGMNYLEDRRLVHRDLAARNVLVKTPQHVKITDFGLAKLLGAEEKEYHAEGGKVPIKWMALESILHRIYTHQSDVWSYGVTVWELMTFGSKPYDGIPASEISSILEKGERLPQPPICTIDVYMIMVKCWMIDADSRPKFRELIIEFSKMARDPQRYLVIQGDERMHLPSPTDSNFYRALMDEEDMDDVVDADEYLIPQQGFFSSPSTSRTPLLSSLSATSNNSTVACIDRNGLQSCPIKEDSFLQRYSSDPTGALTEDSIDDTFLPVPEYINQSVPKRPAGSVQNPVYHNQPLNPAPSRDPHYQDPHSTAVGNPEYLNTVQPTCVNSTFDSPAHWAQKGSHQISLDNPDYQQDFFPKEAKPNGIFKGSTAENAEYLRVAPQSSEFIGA

Take `CC1=C(C(=O)Nc2cccc([N+](=O)[O-])c2)C(c2ccc(O)cc2O)NC(Nc2ccc(S(=O)(=O)Nc3ncccn3)cc2)=N1` (centres undefined): the half-inhibitory concentration (IC50) in assay [1] turned out to be 57.5 µM; in assay [2], 88.3 µM. The GI50 in the assay on A-431 was 69.2 µM; with HCT-116, 77.5 µM.

As to `CC1=C(C(=O)Nc2cccc([N+](=O)[O-])c2)C(c2ccc(O)cc2O)NC(Nc2ccc(S(=O)(=O)Nc3nc(C)cc(C)n3)cc2)=N1` (centres undefined), the IC50 in assay [1] came out at 11.5 µM; in assay [2], 79.8 µM. Also, the GI50 in the assay on A-431 turned out to be 3.94 µM; with HCT-116 it was 8.99 µM.

Consider `CC1=C(C(=O)Nc2cccc([N+](=O)[O-])c2)C(c2ccc(O)cc2O)NC(Nc2ccc(S(=O)(=O)Nc3cc(C)on3)cc2)=N1` (centres undefined), for which the IC50 in assay [1] is 0.9 µM; in assay [2], over 100 µM. In addition, the figures for the 50% growth inhibitory concentration (GI50) in the assay with A-431 and with HCT-116 were 2.94 µM and 16.6 µM, respectively.

As for `CC1=C(C(=O)Nc2cccc([N+](=O)[O-])c2)C(c2ccc(O)cc2O)NC(NN2C(=O)/C(=C\c3cccs3)SC2=S)=N1` (centres undefined), the IC50 stood at 0.3 µM in assay [1] and 80.6 µM in assay [2]. Also, the 50% growth inhibitory concentration (GI50) was 2.78 µM in the assay on A-431 and 4.5 µM in the assay with HCT-116.

For `CC1=C(C(=O)Nc2cccc([N+](=O)[O-])c2)C(c2ccc(O)cc2O)NC(NN2C(=O)/C(=C\c3ccccc3)SC2=S)=N1` (centres undefined), the IC50 was 28.2 µM in assay [1] and over 100 µM in assay [2]. For the same molecule, the GI50 was 24.3 µM with A-431 and 16.6 µM in the assay with HCT-116.

Regarding `CC1=C(C(=O)Nc2cccc([N+](=O)[O-])c2)C(c2ccc(O)cc2O)NC(NN)=N1` (centres undefined), the IC50 was over 100 µM in assay [1] and 47.9 µM in assay [2]. The 50% growth inhibitory concentration (GI50) is 24.3 µM in the assay with A-431 and 47.7 µM with HCT-116.

As for `CC1=C(C(=O)Nc2cccc([N+](=O)[O-])c2)C(c2ccc(O)cc2O)NC(NN2C(=O)/C(=C\c3ccco3)SC2=S)=N1` (centres undefined), the IC50 in assay [1] is 0.4 µM; in assay [2], 99.3 µM. For the same molecule, the GI50 is 28.9 µM in the assay with A-431 and over 100 µM with HCT-116.

As for `CC1=C(C(=O)Nc2cccc([N+](=O)[O-])c2)C(c2ccc(O)cc2O)NC(N/N=C/c2cccs2)=N1` (centres undefined), the IC50 is 22.9 µM in assay [1] and over 100 µM in assay [2]. The GI50 with A-431 was found to be 19.1 µM; in the assay with HCT-116, 38.2 µM.

In the case of `Cc1nc(S(=O)(=O)Cc2ccccc2)nc(-c2ccc(O)cc2O)c1C(=O)Nc1cccc([N+](=O)[O-])c1`, the IC50 is 0.9 µM in assay [1] and over 100 µM in assay [2]. Also, the values for the GI50 in the assay with A-431 and in the assay with HCT-116 were 28.9 µM and 10.9 µM, respectively.

`CC1=C(C(=O)Nc2cccc([N+](=O)[O-])c2)C(c2ccc(O)cc2O)NC(N/N=C/c2ccco2)=N1` (centres undefined): the IC50 is 3.8 µM in assay [1] and over 100 µM in assay [2]. Further, the GI50 in the assay with A-431 turned out to be 2.91 µM; in the assay with HCT-116, 8.89 µM.

In the case of `CC1=C(C(=O)Nc2ccc(C)cc2)C(c2ccc(O)cc2O)NC(Nc2ccc([N+](=O)[O-])cc2Cl)=N1` (centres undefined), the IC50 in assay [1] turned out to be 44.9 µM; in assay [2], 60.9 µM. Moreover, the GI50 with A-431 came to 31.9 µM; in the assay with HCT-116 it was 28.2 µM.

On to `CC1=C(C(=O)Nc2cccc([N+](=O)[O-])c2)C(c2ccc(O)cc2O)NC(NCc2ccccc2)=N1` (centres undefined), for which the IC50 was 46.8 µM in assay [1] and over 100 µM in assay [2]. For the same molecule, the values for the concentration for 50% growth inhibition (GI50) in the assay on A-431 and with HCT-116 were 35.6 µM and over 100 µM, respectively.

For the molecule `CC1=C(C(=O)Nc2cccc([N+](=O)[O-])c2)C(c2ccc(O)cc2O)NC(Nc2ccc([N+](=O)[O-])cc2Cl)=N1` (centres undefined), the 50% inhibitory concentration (IC50) in assay [1] is 8.1 µM; in assay [2] it was over 100 µM. The GI50 in the assay on A-431 stood at 3.94 µM; with HCT-116, 10.9 µM.

Turning to `Cc1ccc(NC(=O)c2c(C)nc(S(=O)(=O)Cc3ccccc3)nc2-c2ccc(O)cc2O)cc1`, the IC50 in assay [1] was 48.3 µM; in assay [2] it was over 100 µM. Further, the GI50 with A-431 was determined as 32 µM; in the assay on HCT-116 it was 23.4 µM.

Take `CC1=C(C(=O)Nc2ccc(C)cc2)C(c2ccc(O)cc2O)NC(SCc2ccccc2)=N1` (centres undefined): the values for the IC50 in assay [1] and in assay [2] were 25.4 µM and 93.5 µM, respectively. Also, the GI50 was found to be 20.8 µM in the assay on A-431 and 14.5 µM with HCT-116.

As for `CC1=C(C(=O)Nc2cccc([N+](=O)[O-])c2)C(c2ccc(O)cc2O)NC(SCc2ccccc2)=N1` (centres undefined), the IC50 in assay [1] was determined as 24.6 µM; in assay [2] it was 55.6 µM. The figures for the concentration for 50% growth inhibition (GI50) in the assay on A-431 and in the assay with HCT-116 were over 100 µM and 29 µM, respectively.

In the case of `CC1=NN(C2=NC(C)=C(C(=O)Nc3cccc([N+](=O)[O-])c3)C(c3ccc(O)cc3O)N2)C(=O)/C1=C/c1ccco1` (centres undefined), the IC50 in assay [1] is 10.3 µM; in assay [2], over 100 µM. In addition, the results for the GI50 in the assay with A-431 and in the assay on HCT-116 were 15.8 µM and over 100 µM, respectively.

In the case of `CC1=NN(C2=NC(C)=C(C(=O)Nc3cccc([N+](=O)[O-])c3)C(c3ccc(O)cc3O)N2)C(=O)/C1=C/c1cccs1` (centres undefined), the IC50 is 3.1 µM in assay [1] and over 100 µM in assay [2]. Besides, the GI50 amounted to 37.1 µM in the assay with A-431 and 26.5 µM with HCT-116.

Turning to `CC1=C(C(=O)Nc2ccc(C)cc2)C(c2ccc(O)cc2O)NC(NCc2ccccc2)=N1` (centres undefined), the IC50 was over 100 µM in assay [1] and 23.5 µM in assay [2]. Also, the GI50 in the assay with A-431 is 42.7 µM; with HCT-116 it was 66.7 µM.

As to `COc1cccc2c1C(=O)c1c(O)c3c(c(O)c1C2=O)C[C@@](O)(C(=O)CO)C[C@@H]3O[C@H]1C[C@H](N)[C@H](O)[C@H](C)O1` [DOXORUBICIN], the values for the concentration for 50% growth inhibition (GI50) in the assay on A-431 and in the assay with HCT-116 were 0.18 µM and 0.13 µM, respectively.

On to `CC[C@H](CO)Nc1nc(NCc2ccccc2)c2c(n1)N(C(C)C)CN2` [RESCOVITINE], for which, in assay [1], the IC50 amounted to 0.5 µM.

As a reminder, the IC50 is the midpoint of a concentration-inhibition curve. What is called GI50 is the concentration that inhibits growth by half. Higher therefore signals lower sensitivity of the cells.
